PubChem BioAssay AID492975 (The Scripps Research Institute Molecular Screening Center, 2010)
Active and inactive are the calls of the source.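 Rule for the calls: active = inhibition above 50% of the malaria lysate aminopeptidase activity; inactive = inhibition of 50% or less.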

Biological target: Aspartyl aminopeptidase (Plasmodium falciparum (isolate 3D7)) (UniProt Q8I2J3)
Test: inhibitors of M18 aminopeptidase activity, malaria lysate – cell lysate, fluorescence, malaria cell lysate, powder samples, late-stage follow-up (AID 492975)
Details: P. falciparum lysate, H-Glu-NHMec fluorogenic substrate; at 5 µM; stronger effect = higher value
How it was run: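 Assay system: Plasmodium falciparum cell lysate with native PfM18 aspartyl aminopeptidase; quantity: malaria cell lysate at 10 µg/mL final; dosing: single compound dose of 5 µM final; timing: 10 min pre-incubation, 30 min reading; measured by: fluorescence 370/460 nm, 1-min intervals; read-out: % inhibition versus control wells; controls: no-compound and no-lysate control wells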

Chain of Aspartyl aminopeptidase (Plasmodium falciparum (isolate 3D7)) (Q8I2J3 whole entry, looked up): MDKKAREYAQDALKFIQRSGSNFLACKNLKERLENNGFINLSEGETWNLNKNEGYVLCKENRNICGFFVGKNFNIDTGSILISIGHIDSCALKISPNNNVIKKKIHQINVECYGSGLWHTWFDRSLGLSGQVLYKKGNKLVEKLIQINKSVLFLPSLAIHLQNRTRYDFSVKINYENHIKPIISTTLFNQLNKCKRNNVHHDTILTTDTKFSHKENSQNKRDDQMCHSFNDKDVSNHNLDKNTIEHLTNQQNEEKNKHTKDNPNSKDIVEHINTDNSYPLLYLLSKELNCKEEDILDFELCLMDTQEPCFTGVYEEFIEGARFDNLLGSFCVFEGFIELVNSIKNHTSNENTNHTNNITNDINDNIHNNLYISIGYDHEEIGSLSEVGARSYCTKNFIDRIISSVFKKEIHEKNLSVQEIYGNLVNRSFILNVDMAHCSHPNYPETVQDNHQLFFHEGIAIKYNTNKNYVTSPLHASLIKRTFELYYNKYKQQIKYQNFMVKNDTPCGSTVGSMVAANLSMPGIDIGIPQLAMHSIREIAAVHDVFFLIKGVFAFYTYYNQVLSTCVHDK

With Oc1ccc(-c2cn3ccccc3n2)cc1O the inhibition was 94%.

For COc1cccc(-c2cc(C(=O)Nn3cnnc3)c3ccccc3n2)c1, the inhibition was 0% (inactive).

Oc1ccc(-c2csc(-c3ccccc3)n2)cc1O showed an inhibition of 94%.

COc1ccc(C(=O)n2cnnc2N)cc1 was tested, and the inhibition was 12% (inactive).

In the case of OC(Cn1cnnc1)c1ccccc1 (stereo not given), the inhibition is reported as 12% (inactive).

For O=c1[nH]c(=S)[nH]c(O)c1/C=C1\C=c2ccccc2=N1, the inhibition was 41% (inactive).

Work on O=C(O)c1ccc(O)c(O)c1 yielded an inhibition of 94%.

COc1ccc2nc(C)cc(SCC(=O)N/N=C/c3ccc(O)c(O)c3)c2c1 gave an inhibition of 83%.

In the case of S=C(Nc1cc(Cl)ccc1Cl)Nn1cnnc1, the inhibition is reported as 20% (inactive).

Oc1ccc(/C=C/c2cc(O)cc(O)c2)cc1 gave an inhibition of 66%.

For O=C(Nc1cccc(Cl)c1Cl)Nn1cnnc1, the inhibition was 26% (inactive).

In the case of O=C(Nn1cnnc1)c1ccccc1-c1ccccc1, the inhibition is reported as 10% (inactive).

With Nc1nncn1C(=O)CCCOc1ccc(Cl)cc1Cl the inhibition was 3% (inactive).

With O=S(=O)(Nn1cnnc1)c1ccccc1 the inhibition was 2% (inactive).

O=C(CSc1ncn[nH]1)OCN1C(=O)c2ccccc2C1=O was tested, and the inhibition was 49% (inactive).

O=C(CNC(=O)c1ccccc1)NCCc1ccc(O)c(O)c1 showed an inhibition of 94%.

For O=C(Nc1ccc(Br)cc1Cl)Nn1cnnc1, the inhibition was 28% (inactive).

O=C(CSc1nc2ccccc2c(=O)[nH]1)c1ccc(O)c(O)c1 gave an inhibition of 79%.

For CCN(CC)S(=O)(=O)c1ccc(C(=O)Nn2cnnc2)cc1, the inhibition was 31% (inactive).

For CC1=NNC(=O)/C1=C\c1cn(-c2ccccc2)nc1-c1ccc(F)cc1, the inhibition was 68%.

Work on Oc1ccc(-c2csc(-c3cccnc3)n2)cc1O yielded an inhibition of 99%.

COC(=O)CN(n1cnnc1)S(=O)(=O)c1ccccc1 was tested, and the inhibition was 0% (inactive).

Compound O=[N+]([O-])c1cc([N+](=O)[O-])c2cccnc2c1Oc1ccccc1O has an inhibition of 85%.

Work on Cc1ccc([N+](=O)[O-])cc1-c1[nH]c(-c2ccc(O)c(O)c2)nc1-c1ccccc1 yielded an inhibition of 92%.

With O=C(O)c1cn[nH]c1-n1cnnn1 the inhibition was 7% (inactive).

In the case of O=C(CSc1ncn[nH]1)Nc1nc(-c2ccccc2)ns1, the inhibition is reported as 12% (inactive).

O=c1c(O)c(-c2ccc(O)c(O)c2)oc2cc(O)cc(O)c12 showed an inhibition of 80%.

For Cc1ccc(Cl)cc1NC(=S)Nn1cnnc1, the inhibition was 16% (inactive).

For Oc1cc(O)c2c(c1)O[C@H](c1ccc(O)c(O)c1)[C@H](O)C2, the inhibition was 89%.

COc1cc(Br)cc(/C=N/c2ncn[nH]2)c1O was tested, and the inhibition was 0% (inactive).

In the case of COc1ccc(NC(=O)NNC(=O)CCc2ccc(O)c(O)c2)cc1OC, the inhibition is reported as 86%.

O=C(Nc1ccc(Cl)c(Cl)c1)Nn1cnnc1 was tested, and the inhibition was 84%.

O=C(O)CSc1ncn[nH]1 was tested, and the inhibition was 66%.

O=C(NC(=S)Nn1cnnc1)c1ccccc1Br was tested, and the inhibition was 14% (inactive).

Cc1cc(=O)[nH]c(SCC(=O)c2ccc(O)c(O)c2)n1 gave an inhibition of 61%.

With CCc1ccccc1NC(=S)Nn1cnnc1 the inhibition was 14% (inactive).

O=C(Nn1cnnc1)c1csc2ccccc12 was tested, and the inhibition was 5% (inactive).

With Cc1cccc(NC(=S)Nn2cnnc2)c1C the inhibition was 12% (inactive).

CC1(C)CC(=O)c2c(oc3cc(O)c(O)cc23)C1 was tested, and the inhibition was 85%.

For Cc1cc(C)cc(C(=O)n2cnnc2N)c1, the inhibition was 11% (inactive).

O=C(CSc1nn(-c2ccccc2)c(=S)s1)Nn1cnnc1 was tested, and the inhibition was 9% (inactive).

In the case of CCC(C)c1ccc(O)c(N)c1 (stereo not given), the inhibition is reported as 95%.

In the case of COc1ccc(Cl)cc1NC(=O)Nn1cnnc1, the inhibition is reported as 21% (inactive).

Work on CN1CCc2cccc3c2[C@@H]1Cc1ccc(O)c(O)c1-3 yielded an inhibition of 84%.

With CC(C)n1c(SCC(=O)Nc2nncs2)nnc1-c1ccco1 the inhibition was 11% (inactive).

Cc1cc(C)n2c(=S)[nH]nc2n1 gave an inhibition of 74%.

CCOC(=O)C1=C(CS(=O)(=O)c2ccc(F)cc2)NC(=O)NC1c1ccc(O)c(O)c1 (stereo not given) showed an inhibition of 90%.

With Cc1nc(-c2ccc(O)c(O)c2)cs1 the inhibition was 95%.

With Cc1ccc(-n2c(O)c(/C=N/n3cnnc3)c3ccccc3c2=O)cc1 the inhibition was 12% (inactive).

O=c1[nH]c(CSc2ncn[nH]2)nc2ccccc12 was tested, and the inhibition was 15% (inactive).

With Br/C(C=Nn1cnnc1)=C\c1ccccc1 the inhibition was 14% (inactive).

Work on NCCc1ccc(O)c(O)c1 yielded an inhibition of 70%.

CC1(C)CC2(CC(c3ccccc3F)c3ccc(O)c(O)c3O2)NC(=S)N1 (stereo not given) gave an inhibition of 89%.

For COc1cc([N+](=O)[O-])ccc1NC(=O)Nn1cnnc1, the inhibition was 0% (inactive).

Cc1c(Cl)cccc1NC(=O)Nn1cnnc1 was tested, and the inhibition was 10% (inactive).

COc1cccc2c(SCC(=O)N/N=C/c3ccc(O)c(O)c3)cc(C)nc12 was tested, and the inhibition was 80%.

For COC(=O)CN(n1cnnc1)S(=O)(=O)c1ccc(C)cc1, the inhibition was 6% (inactive).

O=c1c2c([N+](=O)[O-])cc([N+](=O)[O-])cc2sn1Cc1ccccc1 showed an inhibition of 94%.

Cc1nc2ccccn2c1C(=O)NNC(=O)Nc1ccccc1 was tested, and the inhibition was 53%.

With Cc1ccc(NC(=S)Nn2cnnc2)c(C)c1 the inhibition was 7% (inactive).
